Screening data (PubChem BioAssay)
Rows were chosen to be rich in hits. Some 4.2% of all compounds tested hit in one or more screens of this group.
OX1R antag-1: blocks the human orexin 1 receptor. O43613. OX1R-expressing cells, FRET antagonist read-out. inhibition, % at 6.6 µM. 1.8% of 330,000 active; in the data active means inhibition mostly above about 38%, no sharp cut-off; inactive means mostly below about 40%;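 further: 0% = agonist challenge alone and 100% = reference antagonist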
Target sequence (O43613 whole entry, looked up): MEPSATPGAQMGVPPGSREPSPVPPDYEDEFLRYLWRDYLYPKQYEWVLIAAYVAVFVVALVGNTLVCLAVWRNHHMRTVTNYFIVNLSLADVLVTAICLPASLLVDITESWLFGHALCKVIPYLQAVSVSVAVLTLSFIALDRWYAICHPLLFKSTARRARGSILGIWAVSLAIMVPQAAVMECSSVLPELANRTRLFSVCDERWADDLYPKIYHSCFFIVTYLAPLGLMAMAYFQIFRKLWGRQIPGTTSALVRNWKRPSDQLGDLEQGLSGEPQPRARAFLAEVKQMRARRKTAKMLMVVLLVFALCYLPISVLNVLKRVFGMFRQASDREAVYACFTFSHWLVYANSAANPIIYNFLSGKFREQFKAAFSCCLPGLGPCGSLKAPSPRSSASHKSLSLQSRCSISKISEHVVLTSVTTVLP
CHO parental Ca: counter-screen: ATP calcium response change in parental CHO cells | inhibition, % at 5.6 µM | parental CHO-K1, ATP-induced calcium, Fluo-8 fluorescence | 0.63% of 330,000 active;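 active means inhibition above that plate's mean sample inhibition plus 3 SD, cut at about 26% in these data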;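 further: 0% = ATP-challenged DMSO wells and 100% = DMSO wells without ATP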
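Material: parental CHO cells / Compound: single nominal dose of 5.6 µM per compound / Signal: Fluo-8 fluorescence / Replicates: singlicate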
GalR3 antag: blocks the human galanin receptor 3. O60755. HEK293 GalR3-CNG cAMP membrane potential fluorescence; galR3 body fused to GalR1 C-terminus. inhibition, % at 3 µM. 0.44% of 360,000 active;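 active means inhibition above the screen-wide average plus 3 SD, cut at about 13% in these data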;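 further: forskolin and galanin both at EC90 stimulate the cells; cAMP rise reported by CNG channel membrane potential dye signal; 0% = forskolin plus galanin with DMSO and 100% = forskolin alone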
Target sequence (O60755 1-299 limits assumed): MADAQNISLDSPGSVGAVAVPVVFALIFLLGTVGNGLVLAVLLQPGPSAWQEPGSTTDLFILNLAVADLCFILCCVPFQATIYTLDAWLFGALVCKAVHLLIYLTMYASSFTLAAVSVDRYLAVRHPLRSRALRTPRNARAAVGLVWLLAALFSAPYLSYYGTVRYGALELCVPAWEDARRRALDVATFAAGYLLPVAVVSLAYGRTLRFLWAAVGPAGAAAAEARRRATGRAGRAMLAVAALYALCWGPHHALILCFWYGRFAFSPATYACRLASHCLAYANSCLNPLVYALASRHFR
OX1R antag-2: antagonists of human orexin 1 receptor | O43613 | CHO/OX1R cells, Fluo-8 calcium fluorescence, orexin A | inhibition, % at 5 µM | 0.43% of 330,000 active;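 active means inhibition above its plate's threshold, mean inhibition of all tested compounds on the plate plus 3 SD, cut at about 37% in these data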;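 further: 0% = orexin A challenge wells and 100% = SB-334867-A antagonist wells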
TAAR1 antagonist: human TAAR1 antagonism. CHO RD-HGA16 TAAR1, Fluo-8 calcium fluorescence, antagonist. inhibition, % at 3 µM. 1.5% of 360,000 active. AID 624466;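 active means inhibition above a per-plate cutoff, the mean inhibition of test compounds on that plate plus 3 SD, cut at about 49% in these data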;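 further: 0% = DMSO plus EC80 beta-PEA response and 100% = DMSO alone without agonist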
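System: CHO RD-HGA16 cells bearing hTAAR1. Reagent: EC80 β-phenethylamine stimulus. Schedule: seeding 17-24 h prior, 75-min 37 °C, 30-min RT dye loading. Signal: Fluo-8 intracellular calcium dye fluorescence, real-time kinetic reads. Read-out: % inhibition from peak post-agonist over basal fluorescence ratio. Benchmarks: vehicle wells and EC80 agonist wells. Replicates: n of 1.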
TAAR1 ag: human TAAR1 agonism; Q96RJ0; CHO RD-HGA16 TAAR1, Fluo-8 calcium fluorescence; vehicle wells 0%, saturating PEA agonist 100%; activation, % at 3 µM; 0.99% of 360,000 active; AID 624467;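 active means activation above the mean activation of all test compounds in the run plus 3 SD, cut at about 38% in these data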
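System: CHO-derived RD-HGA16 cells with stable Gα16 and human TAAR1. Times: 17-24 h plating, Fluo-8 75 min 37 °C, 30 min RT. Measured by: calcium-sensitive Fluo-8 signal, excitation 470-495, emission 515-575 nm. Read-out basis: % activation relative to PEA EC100 response. Control set: DMSO and PEA EC100. Repeats: no replicates (n 1).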
nonsel antag count: nonselective antagonism, TAAR1 counter-screen | shares compounds with TAAR1 antagonist | 77% of 2,400 active | counterscreen cell line, calcium fluorescence, antagonist mode | inhibition, % at 3 µM; in the data active means inhibition above about 22%;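 further: CHO-Ga16 host cells stimulated with ATP at an EC80 level; 0% = agonist EC80 plus vehicle and 100% = vehicle without agonist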
TAAR1 antag conf: human TAAR1 antagonism, confirmed; shares compounds with TAAR1 antagonist; TAAR1-expressing cells, fluorescence antagonist read-out; inhibition, % at 3 µM; 40% of 2,400 active; AID 651785; in the data active means inhibition above about 49%;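 further: CHO-Ga16 host cells challenged with agonist PEA near its EC80; 0% = agonist at EC80 plus vehicle and 100% = vehicle with no agonist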
Ga16 ag counter: nonselective Ga16 agonist in TAAR1 antagonist counter-screen | Ga16-expressing cells, calcium fluorescence, agonist counterscreen | shares compounds with TAAR1 antagonist | AID 651953 | 18% of 2,400 active | activation, % at 3 µM; in the data active means activation above about 12%;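 further: 0% = vehicle wells and 100% = saturating stimulus response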
TAAR1 ag count: TAAR1 agonism, antagonist counter-screen. shares compounds with TAAR1 antagonist. AID 651955. hTAAR1 cell line, fluorescence activation, agonist mode. activation, % at 3 µM. 2% of 2,400 active; in the data active means activation above about 37%;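 further: CHO cells stably expressing TAAR1 with calcium dye readout; 0% = DMSO vehicle and 100% = full agonist response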
An asterisk follows results filed as active; nt = not tested or not shown.

SMILES | OX1R antag-1 | CHO parental Ca | GalR3 antag | OX1R antag-2 | TAAR1 antagonist | TAAR1 ag | nonsel antag count | TAAR1 antag conf | Ga16 ag counter | TAAR1 ag count
C=CCN1C(=O)S/C(=C/c2ccsc2)C1=O | 5 | 3 | -1 | -15 | -8 | 2 | nt | nt | nt | nt
O=C(c1cc(-c2ccncc2)nc2ccc(Cl)cc12)N1CCN(Cc2ccc3c(c2)OCO3)CC1 | 4 | -15 | -2 | -15 | 58* | 20 | 32* | 53* | 10 | 10
CCOc1ccc(N(CC(=O)NCC(C)C)S(C)(=O)=O)cc1 | 20 | -18 | -3 | -21 | 9 | 1 | nt | nt | nt | nt
Nc1nonc1-n1nnc(C(=O)N/N=C/c2ccccn2)c1-c1ccccc1 | nt | nt | -4 | nt | -14 | 7 | nt | nt | nt | nt
COc1ccc(-c2cccc3[nH]c4c(c23)CCN2C(=O)[C@H]3[C@H](C)ON(C)[C@H]3C[C@@H]42)cc1 | nt | nt | -9 | nt | 50* | 9 | 22* | 33 | 8 | 8
O=C(NCC1CCCO1)C(c1cccnc1)N(C(=O)Cc1cccs1)c1ccccc1 (stereo not drawn) | 18 | -18 | 0 | -31 | 54* | 24 | 21 | 47 | 10 | 10
O=C(COC(=O)c1cc(=O)c2ccccc2o1)Nc1ccccc1F | 12 | -4 | -3 | -11 | 6 | 0 | nt | nt | nt | nt
COc1ccccc1/C=C/C(=O)OCC(=O)Nc1c(C)nn(-c2ccccc2)c1C | 10 | -25 | -6 | -22 | 66* | 21 | 21* | 44 | 10 | 6
C=C(C)COc1ccc(-c2n[nH]c(C)c2Oc2ccccc2OC)c(O)c1 | 18 | -6 | -6 | -6 | 52* | -2 | 8 | 10 | 1 | 2
COc1ccc(Nc2nc(-c3cccs3)nc3ccccc23)cc1S(=O)(=O)N1CCOCC1 | 40 | 4 | -5 | -5 | 71* | 15 | 30* | 49* | 10 | 7
O=C(CCN1C(=O)/C(=C/c2cccs2)SC1=S)Nc1cccc(O)c1 | 18 | -1 | 2 | 6 | 72* | 28 | 47* | 60* | 16* | 18
O=C(CSC(=S)N1CCOCC1)N1N=CCC1c1ccccc1 (stereo not drawn) | 5 | 10 | -5 | -2 | 1 | 20 | nt | nt | nt | nt
Nc1ccc(C(=O)N/N=C\c2ccc(OC(=O)c3ccccc3Cl)cc2)cc1 | 2 | 9 | -3 | -20 | 68* | 18 | 29* | 59* | 9 | 25
COc1ccc(C2=NN(CCC(=O)NCC3CCCO3)C(=O)CC2)cc1 (stereo not drawn) | 13 | -2 | -4 | -15 | -6 | 1 | nt | nt | nt | nt
N#CC1=C(N)NC(SCC(=O)c2ccccc2)=C(C#N)C12CCCC2 | 27 | -8 | -3 | 7 | 56* | 12 | 34* | 45 | 13* | 12
NC(=O)C1CCN(C(=O)c2cc(-c3ccc(Cl)cc3)nc3ccccc23)CC1 | 9 | -15 | -4 | -23 | 54* | 7 | 23* | 38 | 7 | 1
COc1cc(NC(=O)COc2ccccc2Cl)ccc1NC(=O)c1cccs1 | 28 | -6 | -3 | -13 | 57* | 8 | 24* | 43 | 5 | 6
CCOc1cc(C(c2c(C)[nH][nH]c2=O)c2c(C)[nH][nH]c2=O)cc([N+](=O)[O-])c1O | 25 | -1 | -3 | -10 | -18 | 0 | nt | nt | nt | nt
Nc1ccccc1-c1nc2ccccc2[nH]c1=O | nt | nt | -14 | nt | 4 | -1 | nt | nt | nt | nt
COc1cc(CNCc2ccccc2)cc(Cl)c1OC | 13 | -13 | -2 | -32 | -5 | 3 | nt | nt | nt | nt
CCOC(=O)N1CCN(C(=O)CNC(=O)c2nn(-c3ccc(OC)c(Cl)c3)c(=O)c3ccccc23)CC1 | 29 | -24 | -7 | -14 | 62* | 16 | 32* | 44 | 6 | 9
O=C(CCC1CCCCC1)Nc1ccc(C(=O)c2ccncc2)cc1 | 39 | -4 | 3 | -4 | 66* | 7 | 36* | 56* | 11 | 11
Cc1cc(C)n(C(=O)/C(C#N)=N\Nc2ccccc2[N+](=O)[O-])n1 | 24 | -6 | -8 | -16 | 29 | 2 | nt | nt | nt | nt
C=CCn1c(CCNC(=O)c2ccccc2F)nnc1SCc1nc2ccccc2c(=O)[nH]1 | 4 | -15 | -6 | -5 | -2 | 14 | nt | nt | nt | nt
Cc1ccc2nc(-c3ccccc3)cc(C(=O)N3CCN(c4ccccc4O)CC3)c2c1 | 3 | -16 | -6 | -14 | 66* | 12 | 33* | 51* | 8 | 8
SMILES | OX1R antag-1 | CHO parental Ca | GalR3 antag | OX1R antag-2 | TAAR1 antagonist | TAAR1 ag | nonsel antag count | TAAR1 antag conf | Ga16 ag counter | TAAR1 ag count
O=C(NCCCN1CCCC1=O)c1cccc(S(=O)(=O)Nc2ccc(F)cc2)c1 | 4 | -13 | -6 | 0 | 9 | 2 | nt | nt | nt | nt
CSc1ccc2c(c1)C(N1CCN(C)CC1)Cc1ccc(F)cc1S2 (stereo not drawn) | 6 | 2 | -5 | -8 | 0 | 11 | nt | nt | nt | nt
O=C1c2nccnc2C(=O)N1c1ccc(F)cc1 | 1 | -10 | 2 | -9 | 1 | 0 | nt | nt | nt | nt
COc1ccc(C(=O)N2N=C(c3cccc(NS(C)(=O)=O)c3)CC2c2cccs2)cc1 (stereo not drawn) | 9 | -3 | -6 | -19 | 61* | 13 | 31* | 48 | 10 | 12
Nc1ncnc2c1ncn2[C@@H]1O[C@H](C(=O)NCCc2ccc(F)cc2)[C@@H](O)[C@H]1O | nt | nt | 7 | nt | -9 | 0 | nt | nt | nt | nt
CCN1C(=O)C(CC(=O)Nc2ccc(OC)cc2)N(CCCN2CCN(c3ccc(F)cc3)CC2)C1=S (stereo not drawn) | 11 | -19 | -6 | -12 | 66* | 27 | 32* | 45 | 17* | 15
COc1cccc(OC)c1C(=O)Nn1c(C2CCC2)nc2ccccc2c1=O | 12 | -15 | 1 | -15 | 20 | 9 | nt | nt | nt | nt
COc1cccc2cc(C(=O)Nc3ccc(F)cc3)c(=Nc3ccc(C(=O)O)cc3)oc12 | 7 | 10 | 1 | 10 | 7 | 0 | nt | nt | nt | nt
Nc1nnnn1CC(=O)N/N=C/c1cccs1 | 3 | 3 | -4 | 0 | -11 | 7 | nt | nt | nt | nt
COc1ccc(S(=O)(=O)Nc2ncccn2)cc1 | 9 | 4 | -8 | -18 | 105* | -3 | 3 | -1 | 1 | 1
